Activity calls are given as the source filed them. No cut-off for these calls is given here.

Data set [1] concerns T47D. Kind of data set: Growth inhibition of human T47D cells at 10^-7 M after 5 days relative to control. Format: functional. The conditions noted are these: 120 h, read-out: GI. The essentials:
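Cell survival assay in ER+ T47D breast cancer cells dependent on estrogen for growth. Compounds tested at 10–7 and 10–6 M, with 4-OHT as positive control. Read-out is % growth inhibition from survival relative to control.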

Data set [2] relates to MCF7. Kind of data set: Growth inhibition of human MCF7 cells at 10^-6 M after 5 days relative to control. It is filed as functional. The conditions noted are these: MCF7, 120 h, read-out: GI. In short, it runs like this:
(§1)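 Cell survival assay on ER+ MCF-7 or T47D cells treated at fixed concentrations of 10–7 M and 10–6 M. 4-OHT-treated cells served as positive control. Growth inhibition is expressed as percent relative to survival.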

Data set [3] concerns T47D. The experiment in a line: Cytotoxicity against human T47D cells after 5 days. Format: functional, cell-based. The conditions noted are these: 120 h.
Data set [4] deals with MCF7. The experiment in a line: Cytotoxicity against human MCF7 cells after 5 days. Format: functional, cell-based. The conditions noted are these: MCF7, 120 h.
Data set [5] deals with MCF7. Kind of data set: Drug uptake in human MCF7 cells at 10^-6 M after 6 days by HPLC-MS/MS analysis. It is filed as ADME, cell-based. The conditions noted are these: mcf7, 144 h, 1 µM. The essentials:
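Uptake is estimated indirectly. Drug remaining in the culture medium was measured after 6 days of incubation with MCF-7 cells.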

The next data set has as its system MDA-MB-231. The experiment in a line: Cytotoxicity against human MDA-MB-231 cells assessed as cell survival at 10^-7 M relative to vehicle-treated control. Format: functional. To be noted: for viability at 0.1 µM: read-out: Survival. In short, it runs like this: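 MDA-MB-231 used as the ER-negative breast cancer line, tested at 10–7 M alongside MCF-7 cells. Read-out is survival ratio versus control.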

Data set [6] concerns MCF7. The experiment in a line: Ratio of tamoxifen IC50 to compound IC50 for human MCF7 cells. Format: functional.
Data set [7] has as its system MCF7. The experiment in a line: Growth inhibition of human MCF7 cells at 10^-7 M after 5 days relative to control. Format: functional. To be noted: MCF7, 120 h, read-out: GI. The essentials:
as §1

The test system of data set [8] is MCF7. The experiment in a line: Ratio of 4-hydroxytamoxifen IC50 to compound IC50 for human MCF7 cells. It is filed as functional.
The nature of data set [9]: Half life of the compound in human MCF7 cells at 10^-6 M by HPLC-MS/MS analysis. It is filed as ADME, cell-based.
For data set [10], the system named is T47D. The experiment in a line: Growth inhibition of human T47D cells at 10^-6 M after 5 days relative to control. It is filed as functional. To be noted: 120 h, read-out: GI. In short, it runs like this:
as §1

The test system of data set [11] is T47D. Kind of data set: Metabolic stability in human T47D cells assessed as compound remaining by LC-MS/MS analysis. It is filed as ADME, cell-based. In short, it runs like this: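 Culture medium from MCF-7 or T47D cells incubated with prodrug was analysed for both intact prodrug and released 4-OHT. Results are reported as relative chromatographic peak areas (% of total for prodrug versus 4-OHT).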

Data set [12] relates to MCF7. The experiment in a line: Metabolic stability in human MCF7 cells assessed as compound remaining by LC-MS/MS analysis. Format: ADME, cell-based.

For orientation: IC50 means the concentration that gives 50% inhibition. A higher IC50 goes with weaker potency in that assay. On to `CCC(=C(c1ccc(O)cc1)c1ccc(OCCN(C)C)cc1)c1ccccc1`, for which the inhibition of growth at 0.1 µM with T47D [1] was found to be 51%; with MCF7 [7] it was 56%. Further, the inhibition of growth at 1 µM with MCF7 [2] was determined as 63%. The half-inhibitory concentration (IC50) with T47D [3] was 210 nM; in the data set on MCF7 [4], 29.1 nM. The Drug uptake entry with MCF7 [5] is on record as “Active”. Also, the viability at 0.1 µM in the data set with MDA-MB-231 was above 95%. The “Ratio IC50” value in the data set with MCF7 [6] amounted to 30.

Usually half-life stands for how long it takes for the measured level to halve. Read a high half-life as slow loss. Turning to `CC/C(=C(/c1ccc(OCCN(C)C)cc1)c1ccc(B2OC(C)(C)C(C)(C)O2)cc1)c1ccccc1`, the inhibition of growth at 1 µM in the data set with MCF7 [2] is 63%; with T47D [10], 60%. In addition, the Ratio IC50 in the data set on MCF7 [8] turned out to be 0.2. Besides, the IC50 with T47D [3] is 144 nM; in the data set on MCF7 [4] it was 148 nM. For the same compound, in data set [9], the half-life at 1 µM is 89 h. In addition, the Drug uptake entry with MCF7 [5] is reported as “Active”. Also, in the data set on MDA-MB-231, the outcome was inactive. In the data set with MCF7 [7], the inhibition of growth at 0.1 µM was determined as 52%.

With `CC/C(=C(/c1ccc(OCCN(C)C)cc1)c1ccc(B(O)O)cc1)c1ccccc1`, the inhibition of growth at 1 µM worked out at 75% in the data set on MCF7 [2] and 54% in the data set with T47D [10]. The half-maximal inhibitory concentration (IC50) in the data set on T47D [3] came to 228 nM; in the data set with MCF7 [4], 42 nM. Further, the half-life at 1 µM in data set [9] is 96 h. The Stability was determined as 20.9% with T47D [11] and 30.4% in the data set on MCF7 [12]. The Drug uptake entry in the data set on MCF7 [5] is “Active”. In addition, in the data set on MDA-MB-231, the outcome was inactive. In addition, in the data set on MCF7 [7], the inhibition of growth at 0.1 µM came out at 51%.

As for `CC/C(=C(\c1ccccc1)c1ccc(OCCN(C)C)cc1)c1ccccc1` [TAMOXIFEN], the inhibition of growth at 1 µM with MCF7 [2] stood at 52%. In addition, the viability at 0.1 µM in the data set on MDA-MB-231 was above 95%. Further, the inhibition of growth at 0.1 µM in the data set with MCF7 [7] turned out to be 18%.

Regarding `CC/C(=C(/c1ccc(OCCN(C)C)cc1)c1ccc([B-](F)(F)F)cc1)c1ccccc1.[K+]`, the results for the inhibition of growth at 1 µM in the data set on MCF7 [2] and in the data set on T47D [10] were 76% and 50%, respectively. Moreover, the results for the IC50 in the data set on T47D [3] and in the data set with MCF7 [4] were 260 nM and 6.26 nM, respectively. Moreover, the half-life at 1 µM in [9] is 84 h. In the data set with MCF7 [5], the Drug uptake result is on record as “Active”. Further, the outcome in the data set on MDA-MB-231 was inactive. In addition, the inhibition of growth at 0.1 µM with MCF7 [7] is 59%.
